Consider 15 compounds from ChEMBL document CHEMBL2311257, “Synthesis and antioxidant activity of thymol and carvacrol based Schiff bases” (Bioorg Med Chem Lett, 2013).

Holding throughout (assay type): functional
The test system of test [1] is Radical scavenging activity. Description: Antioxidant activity assessed as DPPH radical scavenging activity in chloroform solution at 100 ug/mL. For orientation: Loss of DPPH colour is used to gauge radical scavenging.
Test [2] concerns Radical scavenging activity. The test can be described thus: Antioxidant activity assessed as DPPH radical scavenging activity in chloroform solution at 25 ug/mL.
Test [3] relates to Radical scavenging activity. The test can be described thus: Antioxidant activity assessed as DPPH radical scavenging activity in chloroform solution at 50 ug/mL.
Test [4] deals with Radical scavenging activity. The test can be described thus: Antioxidant activity assessed as DPPH radical scavenging activity in chloroform solution at 10 ug/mL.
The test system of test [5] is Radical scavenging activity. The test can be described thus: Antioxidant activity assessed as DPPH radical scavenging activity in ethanol solution at 50 ug/mL. The procedure, abridged:
(§1)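 Compound dissolved in ethanol, then ethanolic DPPH added. Incubated 30 min in the dark. DPPH decrease read as absorbance at 517 nm against an ethanol blank, with ascorbic acid as reference. % activity = [(A0 − Ai)/A0] × 100, where A0 is absorbance without compound and Ai with compound. IC50 taken from activity across concentrations.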

For test [6], the system named is Radical scavenging activity. Description: Antioxidant activity assessed as DPPH radical scavenging activity in ethanol solution at 100 ug/mL. The procedure, abridged: as §1
For test [7], the system named is Radical scavenging activity. The test can be described thus: Antioxidant activity assessed as DPPH radical scavenging activity in chloroform solution at 5 ug/mL.
In test [8] the test system is Radical scavenging activity. The test can be described thus: Antioxidant activity assessed as DPPH radical scavenging activity in ethanol solution at 25 ug/mL. The procedure, abridged:
as §1

The test system of test [9] is Radical scavenging activity. The test can be described thus: Antioxidant activity assessed as DPPH radical scavenging activity in ethanol solution at 5 ug/mL. The procedure, abridged:
as §1

In test [10] the test system is Radical scavenging activity. Description: Antioxidant activity assessed as DPPH radical scavenging activity in ethanol solution at 10 ug/mL. The procedure, abridged:
as §1

The nature of test [11]: Antioxidant activity assessed as ABTS radical scavenging activity at 5 ug/mL. The procedure, abridged: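 ABTS radical cation solution diluted in ethanol to an absorbance of 0.7–0.9 at 734 nm, 30 °C. Equal volume added to ethanolic compound solution (5 µg/mL). Absorbance read after 1 min and converted to percent inhibition.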
For test [12], the system named is Radical scavenging activity. The test can be described thus: Antioxidant activity assessed as DPPH radical scavenging activity in chloroform solution.
In test [13] the test system is Radical scavenging activity. Description: Antioxidant activity assessed as DPPH radical scavenging activity in ethanol solution. The procedure, abridged: as §1

Values after ≈ are worked out from the molar mass of the structure shown. Active and inactive are the calls of the source. No cut-off for these calls is given here.

As usually defined, the IC50 is the concentration that inhibits the measured activity by half. In the case of `Cc1cc(O)c(C(C)C)cc1/N=C/c1ccc(O)cc1`, the Activity in test [1] was determined as 93%; in test [2] it was 70.2%; in test [3], 84.5%; in test [4], 50%; in test [5], 89.8%; in [6], 92.9%. Further, the Activity was 26% in [7], 77.1% in [8], 24.4% in test [9] and 51.8% in test [10]. In addition, in [11], the outcome was Active. Moreover, the IC50 in [12] came out at 13.32 µg/mL (≈ 49.5 µM); in [13], 9.02 µg/mL (≈ 33.5 µM).

In the case of `COc1ccc(/C=N/c2cc(C)c(O)cc2C(C)C)cc1`, the Activity in test [1] turned out to be 88.7%; in test [2], 67.1%; in [3], 78.4%; in [4], 41%; in [5] it was 78.9%; in test [6], 89.5%. Moreover, the Activity in test [7] turned out to be 34.2%; in [8], 69.2%; in [9], 30.9%; in test [10], 47.5%. Further, the outcome in test [11] was Active. Besides, the IC50 in [12] worked out at 16.24 µg/mL (≈ 57.3 µM); in [13], 13.5 µg/mL (≈ 47.6 µM).

As for `COc1cc(/C=N/c2cc(C)c(O)cc2C(C)C)cc(OC)c1`, the Activity in test [1] came to 88.4%; in test [2], 61.7%; in test [3], 79.1%; in [4] it was 39.3%; in test [5], 74.2%; in [6], 85.8%. The Activity in [7] is 20.4%; in test [8] it was 65.7%; in test [9], 27.5%; in test [10], 40.7%. In [11], the outcome was Active. The IC50 in test [12] was 25.79 µg/mL (≈ 82.3 µM); in [13], 22.02 µg/mL (≈ 70.3 µM).

Take `Cc1cc(O)c(C(C)(C)C)cc1/N=C/c1cc(Br)c(O)c(Br)c1`: the Activity in test [1] stood at 95.3%; in [2] it was 78.5%; in test [3] it was 85.7%; in [4] it was 50.3%; in [5], 95.8%; in test [6] it was 95.8%. The Activity in test [7] is 24.2%; in test [8] it was 82.8%; in test [9], 23.9%; in test [10], 49%. The result in test [11] was Active. Also, the concentration for half-maximal inhibition (IC50) turned out to be 10.69 µg/mL (≈ 24.2 µM) in test [12] and 7.55 µg/mL (≈ 17.1 µM) in test [13].

As for `Cc1cc(O)c(C(C)(C)C)cc1/N=C/c1ccccc1O`, the Activity in test [1] was 90.9%; in test [2], 70%; in [3] it was 85.7%; in test [4], 48.6%; in test [5] it was 86.4%; in [6], 90.7%. The Activity in test [7] is 24.9%; in test [8], 69.6%; in test [9], 29%; in test [10], 51%. For the same compound, in test [11], the outcome was Active. In addition, the IC50 in [12] stood at 14.36 µg/mL (≈ 50.7 µM); in test [13], 10.54 µg/mL (≈ 37.2 µM).

Consider `COc1cc(/C=N/c2cc(C(C)C)c(O)cc2C)cc(OC)c1OC`, for which the Activity in test [1] is 89.9%; in [2], 68.2%; in test [3], 82.9%; in test [4], 39.8%; in test [5], 73.3%; in test [6], 83.1%. The Activity amounted to 20.7% in [7], 65.4% in [8], 26% in [9] and 41.6% in test [10]. The result in test [11] was Active. In addition, the IC50 in [12] stood at 22.03 µg/mL (≈ 64.1 µM); in [13] it was 22.96 µg/mL (≈ 66.9 µM).

For the compound `Cc1cc(/N=C/c2cc(Br)cc(Br)c2O)c(C(C)C)cc1O`, the Activity in test [1] was 88.5%; in test [2], 65.8%; in [3], 77.4%; in test [4], 44.4%; in test [5], 79.3%; in test [6], 90.8%. Besides, the Activity in [7] is 28.1%; in test [8], 72%; in test [9], 31.5%; in test [10], 47.3%. For the same compound, the result in test [11] was Active. Moreover, the IC50 in test [12] was 18.73 µg/mL (≈ 43.9 µM); in test [13], 11.97 µg/mL (≈ 28 µM).

Turning to `COc1ccc(/C=N/c2cc(C(C)(C)C)c(O)cc2C)cc1`, the Activity is 89.8% in [1]; 82.6% in test [2]; 87.3% in [3]; 36.3% in [4]; 83.4% in test [5]; 90.6% in [6]. The Activity in test [7] came out at 19.7%; in test [8], 65%; in test [9], 29.2%; in [10], 50%. In addition, the outcome in test [11] was Active. Besides, the IC50 came out at 17.55 µg/mL (≈ 59 µM) in test [12] and 13.92 µg/mL (≈ 46.8 µM) in [13].

For the compound `Cc1cc(/N=C/c2ccc(O)cc2)c(C(C)C)cc1O`, the Activity was 88.1% in test [1]; 66.2% in [2]; 75.9% in test [3]; 42.8% in test [4]; 82.9% in test [5]; 92.2% in test [6]. Further, the Activity in [7] worked out at 36.1%; in test [8], 70.4%; in test [9] it was 33.7%; in [10] it was 48.6%. Further, the result in test [11] was Active. Further, the IC50 in test [12] turned out to be 15.13 µg/mL (≈ 56.2 µM); in [13], 9.76 µg/mL (≈ 36.2 µM).

`Cc1cc(O)c(C(C)(C)C)cc1/N=C/c1cc(Br)cc(Br)c1O`: the Activity in test [1] came to 90.7%; in test [2] it was 76.4%; in test [3], 86.1%; in test [4], 45.2%; in test [5], 88.8%; in [6], 90.1%. Moreover, the Activity turned out to be 24.6% in [7], 72.7% in test [8], 26.7% in test [9] and 48.2% in test [10]. For the same compound, the outcome in test [11] was Active. In addition, the IC50 stood at 13.46 µg/mL (≈ 30.5 µM) in [12] and 11.45 µg/mL (≈ 26 µM) in [13].

Turning to `COc1cc(/C=N/c2cc(C(C)(C)C)c(O)cc2C)cc(OC)c1`, the Activity amounted to 89.5% in test [1]; 67.9% in test [2]; 86.6% in test [3]; 36.8% in test [4]; 76.9% in test [5]; 80.4% in test [6]. Besides, the Activity came to 27% in test [7], 66.1% in test [8], 26.3% in test [9] and 43.8% in [10]. Besides, the outcome in [11] was Active. In addition, the IC50 came to 19.62 µg/mL (≈ 59.9 µM) in test [12] and 20.2 µg/mL (≈ 61.7 µM) in test [13].

With `Cc1cc(O)c(C(C)(C)C)cc1/N=C/c1ccc(O)cc1`, the Activity in [1] was found to be 92.6%; in test [2], 63.3%; in test [3] it was 82.3%; in [4], 49.6%; in test [5], 89.3%; in [6], 94.6%. Further, the Activity was 31% in [7], 70.9% in test [8], 31% in test [9] and 50.8% in [10]. Also, the outcome in [11] was Active. Moreover, the IC50 worked out at 14.26 µg/mL (≈ 50.3 µM) in [12] and 8.77 µg/mL (≈ 30.9 µM) in [13].

As for `COc1ccc(/C=N/c2cc(C(C)C)c(O)cc2C)cc1OC`, the Activity in test [1] was found to be 88.9%; in test [2], 72%; in [3], 85.2%; in test [4], 41.9%; in test [5] it was 84.1%; in test [6], 89.4%. Also, the Activity was found to be 20.6% in [7], 73.4% in [8], 19.7% in test [9] and 43.3% in test [10]. Further, the result in [11] was Active. Moreover, the IC50 in test [12] is 19.12 µg/mL (≈ 61 µM); in test [13], 18.66 µg/mL (≈ 59.5 µM).

As to `COc1cc(/C=N/c2cc(C(C)(C)C)c(O)cc2C)cc(OC)c1OC`, the Activity in test [1] turned out to be 91.8%; in test [2] it was 75.8%; in test [3], 81.7%; in test [4] it was 45.2%; in test [5] it was 81%; in test [6], 84.4%. Also, the Activity in test [7] stood at 17.3%; in test [8], 65.4%; in test [9], 25.9%; in test [10], 44.9%. The outcome in [11] was Active. Moreover, the IC50 in test [12] came to 18.6 µg/mL (≈ 52 µM); in test [13], 18.79 µg/mL (≈ 52.6 µM).

Take `COc1ccc(/C=N/c2cc(C(C)C)c(O)cc2C)cc1`: the Activity stood at 90.2% in test [1]; 74.1% in test [2]; 87.7% in test [3]; 44.6% in test [4]; 85% in test [5]; 88.5% in test [6]. The Activity worked out at 21.8% in test [7], 77.5% in test [8], 27.3% in test [9] and 43.3% in test [10]. For the same compound, in test [11], the result was Active. The IC50 was 15.79 µg/mL (≈ 55.7 µM) in [12] and 12.54 µg/mL (≈ 44.3 µM) in test [13].
